Reference: ChEMBL document CHEMBL1145962, “Structure-based de novo design, synthesis, and biological evaluation of non-azole inhibitors specific for lanosterol 14alpha-demethylase of fungi” (2003)
Values after ≈ are worked out from the molar mass of the structure shown.

Assays:
Type in all cases: functional
Fonsecaea pedrosoi = assay: In vitro antifungal activity against Fonsecaea pedrosoi
Summary of the method: (§1)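 Filamentous fungi were tested by NCCLS microdilution in RPMI 1640 buffered with 0.165 M MOPS. DMSO-dissolved compounds were serially diluted in medium. MIC was read at 7 days as the lowest concentration with turbidity at ≤80% inhibition versus the drug-free control.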

Cryptococcus neoformans = assay: In vitro antifungal activity against Cryptococcus neoformans
Summary of the method: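 Microdilution MIC per NCCLS in MOPS (0.165 M)-buffered RPMI 1640. DMSO solutions were serially diluted in growth medium. Incubated at 35 °C as a yeast, with growth read at 72 h.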

Trichophyton rubrum = assay: In vitro antifungal activity against Trichophyton rubrum
Summary of the method: (§2)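 Dermatophytes tested by NCCLS serial dilution in 96-well plates, in RPMI 1640 with 0.165 M MOPS. Compounds were prepared in DMSO and diluted in medium. Incubation was at 28 °C with reading at 7 days. MIC is the lowest concentration giving turbidity at ≤80% inhibition of control growth.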

Sporothrix schenckii = assay: In vitro antifungal activity against Sporothrix schenck ii; summary of the method: as §1
Candida parapsilosis = assay: In vitro antifungal activity against Candida parapsilosis; details: Lodderomyces parapsilosis
Summary of the method: (§3)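 NCCLS broth serial dilution in 96-well plates with RPMI 1640 buffered with 0.165 M MOPS. Compounds were dissolved in DMSO and diluted in medium. Yeasts were incubated at 35 °C and read at 24 h. MIC is the lowest concentration giving turbidity at ≤80% inhibition versus the growth control.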

Candida albicans = assay: In vitro antifungal activity against Candida albicans; summary of the method: as §3
Aspergillus fumigatus = assay: In vitro antifungal activity against Aspergillus fumigatus; summary of the method: as §1
Microsporum canis = assay: In vitro antifungal activity against Microsporum canis; summary of the method: as §2

SMILES	MIC (Fonsecaea pedrosoi)	MIC (Cryptococcus neoformans)	MIC (Trichophyton rubrum)	MIC (Sporothrix schenckii)	MIC (Candida parapsilosis)	MIC (Candida albicans)	MIC (Aspergillus fumigatus)	MIC (Microsporum canis)
CCCCCC1(C)CC(=O)c2ccc(O)cc2O1 (stereo not drawn)	80 µg/mL (≈ 322 µM)	160 µg/mL (≈ 644 µM)	20 µg/mL (≈ 80.5 µM)	80 µg/mL (≈ 322 µM)	160 µg/mL (≈ 644 µM)	320 µg/mL (≈ 1290 µM)	160 µg/mL (≈ 644 µM)	40 µg/mL (≈ 161 µM)
CCCCCCCC1(C)CC(O)c2ccc(O)cc2O1 (stereo not drawn)	80 µg/mL (≈ 287 µM)	40 µg/mL (≈ 144 µM)	20 µg/mL (≈ 71.8 µM)	40 µg/mL (≈ 144 µM)	20 µg/mL (≈ 71.8 µM)	40 µg/mL (≈ 144 µM)	80 µg/mL (≈ 287 µM)	2.5 µg/mL (≈ 8.98 µM)
CC(C)=CCCC1(C)CC(=O)c2ccc(O)cc2O1 (stereo not drawn)	160 µg/mL (≈ 615 µM)	160 µg/mL (≈ 615 µM)	80 µg/mL (≈ 307 µM)	160 µg/mL (≈ 615 µM)	80 µg/mL (≈ 307 µM)	160 µg/mL (≈ 615 µM)	80 µg/mL (≈ 307 µM)	40 µg/mL (≈ 154 µM)
CC(C)=CCCC1(C)CC(O)c2ccc(O)cc2O1 (stereo not drawn)	160 µg/mL (≈ 610 µM)	160 µg/mL (≈ 610 µM)	80 µg/mL (≈ 305 µM)	80 µg/mL (≈ 305 µM)	80 µg/mL (≈ 305 µM)	80 µg/mL (≈ 305 µM)	160 µg/mL (≈ 610 µM)	10 µg/mL (≈ 38.1 µM)
CC(C)CC1(C)CC(=O)c2ccc(O)cc2O1 (stereo not drawn)	160 µg/mL (≈ 683 µM)	320 µg/mL (≈ 1370 µM)	160 µg/mL (≈ 683 µM)	320 µg/mL (≈ 1370 µM)	320 µg/mL (≈ 1370 µM)	> 320 µg/mL	160 µg/mL (≈ 683 µM)	40 µg/mL (≈ 171 µM)
CCCCCC1(C)CC(O)c2ccc(OC)cc2O1 (stereo not drawn)	> 320 µg/mL	160 µg/mL (≈ 605 µM)	20 µg/mL (≈ 75.7 µM)	> 320 µg/mL	160 µg/mL (≈ 605 µM)	320 µg/mL (≈ 1210 µM)	80 µg/mL (≈ 303 µM)	20 µg/mL (≈ 75.7 µM)
COc1ccc2c(c1)OC(C)(CCC=C(C)C)CC2=O (stereo not drawn)	> 320 µg/mL	> 320 µg/mL	> 320 µg/mL	320 µg/mL (≈ 1170 µM)	> 320 µg/mL	> 320 µg/mL	160 µg/mL (≈ 583 µM)	80 µg/mL (≈ 292 µM)
CCCCCC1(C)CC(=O)c2ccc(OC)cc2O1 (stereo not drawn)	> 320 µg/mL	> 320 µg/mL	> 320 µg/mL	> 320 µg/mL	> 320 µg/mL	> 320 µg/mL	160 µg/mL (≈ 610 µM)	80 µg/mL (≈ 305 µM)
CCCCCCCC1(C)CC(=O)c2ccc(O)cc2O1 (stereo not drawn)	80 µg/mL (≈ 289 µM)	80 µg/mL (≈ 289 µM)	40 µg/mL (≈ 145 µM)	40 µg/mL (≈ 145 µM)	160 µg/mL (≈ 579 µM)	160 µg/mL (≈ 579 µM)	160 µg/mL (≈ 579 µM)	80 µg/mL (≈ 289 µM)
CCCCCCCC1(C)CC(=O)c2ccc(OC)cc2O1 (stereo not drawn)	> 320 µg/mL	> 320 µg/mL	320 µg/mL (≈ 1100 µM)	40 µg/mL (≈ 138 µM)	320 µg/mL (≈ 1100 µM)	> 320 µg/mL	> 320 µg/mL	40 µg/mL (≈ 138 µM)
CCCCCCCC1(C)C=Cc2ccc(OC)cc2O1 (stereo not drawn)	> 320 µg/mL	> 320 µg/mL	> 320 µg/mL	> 320 µg/mL	> 320 µg/mL	> 320 µg/mL	> 320 µg/mL	320 µg/mL (≈ 1170 µM)
CCCCCC1(C)C=Cc2ccc(OC)cc2O1 (stereo not drawn)	> 320 µg/mL	320 µg/mL (≈ 1300 µM)	> 320 µg/mL	> 320 µg/mL	> 320 µg/mL	> 320 µg/mL	> 320 µg/mL	320 µg/mL (≈ 1300 µM)
COc1ccc2c(c1)OC(C)(CCC=C(C)C)C=C2 (stereo not drawn)	> 320 µg/mL	> 320 µg/mL	40 µg/mL (≈ 155 µM)	320 µg/mL (≈ 1240 µM)	> 320 µg/mL	> 320 µg/mL	> 320 µg/mL	80 µg/mL (≈ 310 µM)
CCCCCC1(C)CC(O)c2ccc(O)cc2O1 (stereo not drawn)	40 µg/mL (≈ 160 µM)	80 µg/mL (≈ 320 µM)	20 µg/mL (≈ 79.9 µM)	20 µg/mL (≈ 79.9 µM)	40 µg/mL (≈ 160 µM)	160 µg/mL (≈ 639 µM)	80 µg/mL (≈ 320 µM)	10 µg/mL (≈ 39.9 µM)
COc1ccc2c(c1)OC(C)(CCC=C(C)C)CC2O (stereo not drawn)	320 µg/mL (≈ 1160 µM)	160 µg/mL (≈ 579 µM)	160 µg/mL (≈ 579 µM)	320 µg/mL (≈ 1160 µM)	160 µg/mL (≈ 579 µM)	> 320 µg/mL	160 µg/mL (≈ 579 µM)	160 µg/mL (≈ 579 µM)
CCCCCCCCCC1(C)CC(=O)c2ccc(O)cc2O1 (stereo not drawn)	> 320 µg/mL	> 320 µg/mL	> 320 µg/mL	> 320 µg/mL	> 320 µg/mL	> 320 µg/mL	80 µg/mL (≈ 263 µM)	80 µg/mL (≈ 263 µM)
CCCCCCCC1(C)CC(O)c2ccc(OC)cc2O1 (stereo not drawn)	160 µg/mL (≈ 547 µM)	80 µg/mL (≈ 274 µM)	80 µg/mL (≈ 274 µM)	40 µg/mL (≈ 137 µM)	160 µg/mL (≈ 547 µM)	320 µg/mL (≈ 1090 µM)	80 µg/mL (≈ 274 µM)	80 µg/mL (≈ 274 µM)
CCCCCC1(C)C/C(=N/O)c2ccc(O)cc2O1 (stereo not drawn)	40 µg/mL (≈ 152 µM)	40 µg/mL (≈ 152 µM)	5 µg/mL (≈ 19 µM)	40 µg/mL (≈ 152 µM)	40 µg/mL (≈ 152 µM)	160 µg/mL (≈ 608 µM)	80 µg/mL (≈ 304 µM)	5 µg/mL (≈ 19 µM)
CC(C)=CCCC1(C)C/C(=N/O)c2ccc(O)cc2O1 (stereo not drawn)	20 µg/mL (≈ 72.6 µM)	40 µg/mL (≈ 145 µM)	5 µg/mL (≈ 18.2 µM)	40 µg/mL (≈ 145 µM)	40 µg/mL (≈ 145 µM)	80 µg/mL (≈ 291 µM)	40 µg/mL (≈ 145 µM)	2.5 µg/mL (≈ 9.08 µM)
CCCCCCCC1(C)C/C(=N/O)c2ccc(O)cc2O1 (stereo not drawn)	40 µg/mL (≈ 137 µM)	20 µg/mL (≈ 68.6 µM)	2.5 µg/mL (≈ 8.58 µM)	10 µg/mL (≈ 34.3 µM)	20 µg/mL (≈ 68.6 µM)	40 µg/mL (≈ 137 µM)	10 µg/mL (≈ 34.3 µM)	0.625 µg/mL (≈ 2.14 µM)
OC(Cn1cncn1)(Cn1cncn1)c1ccc(F)cc1F [FLUCONAZOLE]	64 µg/mL (≈ 209 µM)	32 µg/mL (≈ 104 µM)	0.5 µg/mL (≈ 1.63 µM)	0.25 µg/mL (≈ 0.816 µM)	8 µg/mL (≈ 26.1 µM)	4 µg/mL (≈ 13.1 µM)	16 µg/mL (≈ 52.2 µM)	0.5 µg/mL (≈ 1.63 µM)
